Usually IC50 stands for the concentration that gives 50% inhibition. A word on the GI50: it is the concentration at which growth is held to half of that of the control. A low value points to greater sensitivity of the cells.

Assay [1] in a line: Cytotoxicity against human MA9.3 cells after 48 hrs by MTT assay. Format: functional, cell-based. In a few lines:
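Non-transformed human CD34+ blood stem/progenitor cells from umbilical cord blood were run alongside MA9.3, an AML line made by introducing the MLL-AF9 oncogene into human CD34+ cells. IC50 was determined on each cell type. Therapeutic index is the ratio between the MA9.3 and CD34+ IC50 values.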
On the technique in general: Tetrazolium assays rely on reduction of a dye to a coloured formazan, in cell work by metabolically active cells.

In assay [2] the test system is T47D. Description: Growth inhibition of human T47D cells after 48 hrs by sulforhodamine B assay. Format: functional. In a few lines: (§1)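 Run within the National Cancer Institute 60-cell-line panel. Viability was read by sulforhodamine B staining of total cellular protein, as a measure of cell number rather than metabolic activity. GI50 values were taken from the panel data.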
Background: Sulforhodamine B stains cellular protein and so reports cell mass.

The subject of assay [3] is SK-OV-3. In words: Growth inhibition of human SKOV3 cells after 48 hrs by sulforhodamine B assay. Format: functional. The conditions noted are these: SK-OV-3, 48 h. Summed up:
(§2)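 Run in the National Cancer Institute 60-cell-line panel screen. Viability was read by sulforhodamine B staining of total protein content, so it reflects cell number rather than metabolic activity. Values are reported as GI50.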

The test system of assay [4] is MDA-MB-435. Description: Growth inhibition of human MDA-MB-435 cells after 48 hrs by sulforhodamine B assay. Format: functional. The conditions noted are these: MDA-MB-435, 48 h. Summed up: as §2
Assay [5] deals with Malme-3M. Description: Growth inhibition of human MALME-3M cells after 48 hrs by sulforhodamine B assay. Format: functional. In a few lines: as §2
Assay [6] concerns M14. In words: Growth inhibition of human M14 cells after 48 hrs by sulforhodamine B assay. Format: functional. The conditions noted are these: M14, 48 h. Summed up: as §2
Assay [7] has as its system LOX IMVI. Description: Growth inhibition of human LOXIMVI cells after 48 hrs by sulforhodamine B assay. Format: functional. In a few lines:
as §2

Assay [8] has as its system SF-295. Description: Growth inhibition of human SF295 cells after 48 hrs by sulforhodamine B assay. As to conditions: SF-295, 48 h. Format: functional. In a few lines: as §2
Assay [9] relates to SF-539. Description: Growth inhibition of human SF539 cells after 48 hrs by sulforhodamine B assay. Format: functional. As to conditions: SF-539, 48 h. In a few lines: as §2
For assay [10], the system named is HCT-116. In words: Growth inhibition of human HCT116 cells after 48 hrs by sulforhodamine B assay. Format: functional. As to conditions: HCT-116, 48 h. In a few lines:
as §2

For assay [11], the system named is COLO 205. In words: Growth inhibition of human COLO205 cells after 48 hrs by sulforhodamine B assay. Format: functional. The conditions noted are these: COLO 205, 48 h. In a few lines:
as §2

In assay [12] the test system is NCI-H460. In words: Growth inhibition of human NCI-H460 cells after 48 hrs by sulforhodamine B assay. Format: functional. As to conditions: NCI-H460, 48 h. Summed up: as §2
Assay [13] concerns NCI-H226. In words: Growth inhibition of human NCI-H226 cells after 48 hrs by sulforhodamine B assay. Format: functional. As to conditions: NCI-H226, 48 h. Summed up:
as §2

Assay [14] in a line: Growth inhibition of human EKVX cells after 48 hrs by sulforhodamine B assay. Format: functional. Summed up:
as §2

Assay [15] deals with MOLT-4. In words: Growth inhibition of human MOLT4 cells after 48 hrs by sulforhodamine B assay. As to conditions: MOLT-4, 48 h. Format: functional. Summed up: as §2
Assay [16] concerns TK-10. In words: Growth inhibition of human TK10 cells after 48 hrs by sulforhodamine B assay. Format: functional. As to conditions: TK-10, 48 h. In a few lines: as §1
Assay [17] concerns OVCAR-8. Description: Growth inhibition of human OVCAR8 cells after 48 hrs by sulforhodamine B assay. Format: functional. As to conditions: OVCAR-8, 48 h. Summed up: as §2
Assay [18] has as its system HL-60(TB). Description: Growth inhibition of human HL-60(TB) cells after 48 hrs by sulforhodamine B assay. Format: functional. The conditions noted are these: HL-60, 48 h. Summed up:
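Tested through the National Cancer Institute's NCI-60 cell line panel screen. Viability was read by sulforhodamine B staining, which measures total cellular protein and so reflects cell number rather than metabolic activity. The value is reported as GI50.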

The subject of assay [19] is A549. In words: Growth inhibition of human A549/ATCC cells after 48 hrs by sulforhodamine B assay. The conditions noted are these: A549, 48 h. Format: functional. Summed up:
as §2

For assay [20], the system named is CCRF-CEM. Description: Growth inhibition of human CCRF-CEM cells after 48 hrs by sulforhodamine B assay. Format: functional. In a few lines: as §2

In [1], `Oc1ccc(OCCN(CCOc2ccc(O)cc2)c2ccccc2)cc1` gave an IC50 of 3000 nM. Moreover, the 50% growth inhibitory concentration (GI50) stood at 10200 nM in assay [2]; 7200 nM in assay [3]; 2600 nM in assay [4]; 2200 nM in assay [5]; 1600 nM in assay [6]; 2200 nM in assay [7]. The GI50 stood at 2100 nM in [8]; 2800 nM in [9]; 4100 nM in [10]; 20000 nM in assay [11]; 2200 nM in assay [12]; 11200 nM in assay [13]. Besides, the GI50 was determined as 5800 nM in assay [14] and 1300 nM in [15].
With `CN(CCCOc1ccc(O)cc1)c1ccccc1`, the 50% inhibitory concentration (IC50) in assay [1] came to 700 nM. The GI50 stood at 4600 nM in assay [2]; 8300 nM in assay [16]; 11500 nM in assay [3]; 1500 nM in assay [17]; 6600 nM in [4]; 1700 nM in assay [6]. Further, the GI50 in [7] is 2800 nM; in assay [9], 600 nM; in assay [10], 3500 nM; in [11], 13800 nM; in assay [13] it was 10500 nM; in assay [18], 900 nM. For the same compound, the values for the GI50 in assay [19], in [15] and in [20] were 2200 nM, 2000 nM and 300 nM, respectively.
